Here are results for eight molecules from article PMC8148061 (Acta Pharmaceutica Sinica. B, 2020).

Molecules are shown by their SMILES. “Also recorded” adds a separate entry of the source. Some results are limits rather than exact numbers.

Data set [1] has as its system K562. The data set can be described thus: Antiproliferation cell assay. The settings on record: Homo sapiens, K562, 72 h, read-out: Cellular inhibition IC50 K562. The class given is cell-based, human. Summed up:
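K562 (ATCC) cells were grown in RPMI-1640 with 10% FBS, penicillin, streptomycin and 2 mmol/L glutamine at 37 °C in humidified CO2. Log-phase cells were seeded at ~3000/well, rested overnight, then exposed to test compound or vehicle for 72 h (10 mmol/L DMSO stocks). CCK-8 was read as OD450−OD650, with viability normalised to no-cell blank and vehicle wells. IC50 came from concentration–response curve fitting, mean ± SD.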

Data set [2] deals with Bcr-Abl^T315I (Homo sapiens, UniProt P00519+P11274, T315I). Briefly: Western blot degradation study in Ba/F3 cells expressed Bcr-Abl^T315I. Format: cell-based. The settings on record: for DR against Ba/F3 Bcr-Abl^T315I (%) 100 nmol/L / DR against Ba/F3 Bcr-Abl^T315I (%) 300 nmol/L: 24 h treatment, Western blot. For orientation: A western blot detects proteins with antibodies after separation by electrophoresis.

Data set [3] concerns Ba/F3 Bcr-Abl^WT. The data set can be described thus: Antiproliferation cell assay. The class given is cell-based. The settings on record: Mus musculus, BaF3, 72 h, read-out: Cellular inhibition IC50 Ba/F3 Bcr-Abl^WT.
For data set [4], the system named is Ba/F3 Bcr-Abl^T315I. The data set can be described thus: Antiproliferation cell assay. The class given is cell-based. Conditions: Mus musculus, BaF3, 72 h, read-out: Cellular inhibition IC50 Ba/F3 Bcr-Abl^T315I.
The target of data set [5] is Bcr-Abl^WT (Homo sapiens, UniProt P00519+P11274). Briefly: Western blot degradation study in K562 cells. The class given is cell-based.
Data set [6] is described as follows: Pharmacokinetics in mice, single i.p. injection. The class given is in vivo, ICR mice. Conditions: 20 mg/kg.
For data set [7], the target named is Bcr-Abl^T315I / CRBN E3 ligase (UniProt P00519+P11274+Q8C7D2, T315I). Briefly: Co-immunoprecipitation in Ba/F3 Bcr-Abl^T315I cells. Format: cell-based. The settings on record: 24 h treatment. Summed up: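 After 24 h exposure to a range of test compound concentrations, cells were lysed on ice in RIPA with protease and phosphatase inhibitors. Protein was BCA-quantified and equalised; ~4/5 of each lysate went to IP and the rest served as input. Anti-c-Abl antibody was added overnight at 4 °C, then protein A+G agarose for 2 h at 4 °C. Beads were washed five times in RIPA without inhibitors, and complexes were immunoblotted for CRBN.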

In data set [8] the test system is Ba/F3 Bcr-Abl^T315I xenograft. The data set can be described thus: In vivo antitumor efficacy, Ba/F3 Bcr-Abl^T315I xenograft model. The arrangement: species or system CB17-SCID mice. An outline of the steps: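 Ba/F3 Bcr-AblT315I cells in normal saline were implanted s.c. in the right flank of CB17-SCID mice (2 × 10^6 cells/0.1 mL). Mice were randomised at mean tumour volume 100–200 mm3 and dosed i.p. every two days at 10 or 20 mg/kg. Vehicle was 5% DMSO + 10% solutol + 85% saline. Body weight and tumour volume (L × W²/2) were recorded every two days. Terminal tumours were formalin-fixed, paraffin-sectioned and TUNEL-stained.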

As for `Cc1ccc(C(=O)Nc2ccc(CN3CCN(CCCCCC(=O)Nc4cccc5c4C(=O)N(C4CCC(=O)NC4=O)C5=O)CC3)c(C(F)(F)F)c2)cc1C#Cc1cnc2[nH]ncc2c1` (stereo not drawn) [7n, 3-((1H-Pyrazolo[3,4-b]pyridin-5-yl)ethynyl)-N-(4-((4-(6-((2-(2,6-dioxopiperidin-3-yl)-1,3-dioxoisoindolin-4-yl)amino)-6-oxohexyl)piperazin-1-yl)methyl)-3-(trifluoromethyl)phenyl)-4-methylbenzamide], the IC50 in data set [1] was 2.1 ± 0.1 nM; in data set [3], 4.2 ± 0.3 nM; in data set [4] it was 33.4 ± 1.6 nM. In data set [2] (100 nmol/L), the “DR against Ba/F3 Bcr-Abl^T315I (%) 100 nmol/L” value (from here on “DR … (%) 100 nmol/L”) was found to be 21.64%. Moreover, the “DR against Ba/F3 Bcr-Abl^T315I (%) 300 nmol/L” value (“DR … (%) 300 nmol/L” for short) in data set [2] is 30.39%.

As for `Cc1ccc(C(=O)Nc2ccc(CN3CCN(CCCCCCCCC(=O)Nc4cccc5c4C(=O)N(C4CCC(=O)NC4=O)C5=O)CC3)c(C(F)(F)F)c2)cc1C#Cc1cnc2[nH]ncc2c1` (stereo not drawn) [7p, 3-((1H-Pyrazolo[3,4-b]pyridin-5-yl)ethynyl)-N-(4-((4-(9-((2-(2,6-dioxopiperidin-3-yl)-1,3-dioxoisoindolin-4-yl)amino)-9-oxononyl)piperazin-1-yl)methyl)-3-(trifluoromethyl)phenyl)-4-methylbenzamide], the IC50 in data set [1] is 14 ± 4.5 nM; in data set [3] it was 4.5 nM; in data set [4], 21.8 ± 8.3 nM. Besides, in data set [2] (100 nmol/L), the “DR … (%) 100 nmol/L” value was 3.61%. Further, the “DR … (%) 300 nmol/L” value in data set [2] is 63.47%.

With `Cc1ccc(C(=O)Nc2ccc(CN3CCN(CCCCCCCCCCC(=O)Nc4cccc5c4C(=O)N(C4CCC(=O)NC4=O)C5=O)CC3)c(C(F)(F)F)c2)cc1C#Cc1cnc2[nH]ncc2c1` (stereo not drawn) [7q, 3-((1H-Pyrazolo[3,4-b]pyridin-5-yl)ethynyl)-N-(4-((4-(11-((2-(2,6-dioxopiperidin-3-yl)-1,3-dioxoisoindolin-4-yl)amino)-11-oxoundecyl)piperazin-1-yl)methyl)-3-(trifluoromethyl)phenyl)-4-methylbenzamide], the IC50 in data set [1] came to 46.4 ± 21.2 nM; in data set [3] it was 36.1 ± 0.9 nM; in data set [4], 70.1 ± 34.3 nM. The “DR … (%) 100 nmol/L” value in data set [2] (100 nmol/L) turned out to be 5.33%. In data set [2], the “DR … (%) 300 nmol/L” value was 14.25%.

`Cc1ccc(C(=O)Nc2ccc(CN3CCN(CCCCCCCCCCCCCCC(=O)Nc4cccc5c4C(=O)N(C4CCC(=O)NC4=O)C5=O)CC3)c(C(F)(F)F)c2)cc1C#Cc1cnc2[nH]ncc2c1` (stereo not drawn) [7t, 3-((1H-Pyrazolo[3,4-b]pyridin-5-yl)ethynyl)-N-(4-((4-(15-((2-(2,6-dioxopiperidin-3-yl)-1,3-dioxoisoindolin-4-yl)amino)-15-oxopentadecyl)piperazin-1-yl)methyl)-3-(trifluoromethyl)phenyl)-4-methylbenzamide]: the IC50 in data set [1] was found to be 190 ± 26.6 nM; in data set [3] it was 363.7 ± 2.4 nM; in data set [4], 399 ± 248 nM. The “DR … (%) 100 nmol/L” value in data set [2] (100 nmol/L) was 13.75%. In addition, the “DR … (%) 300 nmol/L” value in data set [2] is recorded as 28.73%.

For `Cc1ccc(C(=O)Nc2ccc(CN3CCN(C)CC3)c(C(F)(F)F)c2)cc1C#Cc1cnc2[nH]ncc2c1` [GZD824, reference compound], the IC50 was found to be 1.6 ± 0.7 nM in data set [1], 6.8 ± 5.3 nM in data set [3] and 31 ± 11.7 nM in data set [4]. The “DR … (%) 100 nmol/L” value in data set [2] (100 nmol/L) came out at 2.59%. In addition, in data set [2], the “DR … (%) 300 nmol/L” value was 20.62%.

As for `Cc1ccc(C(=O)Nc2ccc(CN3CCN(CCOCCOCCC(=O)Nc4cccc5c4C(=O)N(C4CCC(=O)NC4=O)C5=O)CC3)c(C(F)(F)F)c2)cc1C#Cc1cnc2[nH]ncc2c1` (stereo not drawn) [compound 7a, 3-((1H-Pyrazolo[3,4-b]pyridin-5-yl)ethynyl)-N-(4-((4-(2-(2-(3-((2-(2,6-dioxopiperidin-3-yl)-1,3-dioxoisoindolin-4-yl)amino)-3-oxopropoxy)ethoxy)ethyl)piperazin-1-yl)methyl)-3-(trifluoromethyl)phenyl)-4-methylbenzamide], the IC50 turned out to be 7.9 ± 5.2 nM in data set [1], 10 ± 2.1 nM in data set [3] and 83.2 ± 27.8 nM in data set [4]. The “degradation on K562 cells expressing Bcr-Abl” value in data set [5] (24 h treatment (data not shown)) is “does not exhibit obvious degradation”. Further, the “DR … (%) 100 nmol/L” value in data set [2] (100 nmol/L) was −15.35%. Besides, the “DR … (%) 300 nmol/L” value in data set [2] was 39.01%. For the same molecule, the “degradation potency relative to GZD824” value in data set [2] (DR at 300 nmol/L) amounted to 2 fold.

`Cc1ccc(C(=O)Nc2ccc(CN3CCN(CCOCCOCCOCCC(=O)Nc4cccc5c4C(=O)N(C4CCC(=O)NC4=O)C5=O)CC3)c(C(F)(F)F)c2)cc1C#Cc1cnc2[nH]ncc2c1` (stereo not drawn) [compound 7h, 3-((1H-Pyrazolo[3,4-b]pyridin-5-yl)ethynyl)-N-(4-((4-(2-(2-(2-(3-((2-(2,6-dioxopiperidin-3-yl)-1,3-dioxoisoindolin-4-yl)amino)-3-oxopropoxy)ethoxy)ethoxy)ethyl)piperazin-1-yl)methyl)-3-(trifluoromethyl)phenyl)-4-methylbenzamide]: the IC50 amounted to 13.7 ± 9.3 nM in data set [1], 10.6 ± 2.6 nM in data set [3] and 83.4 ± 31.6 nM in data set [4]. Also, in data set [2] (100 nmol/L), the “DR … (%) 100 nmol/L” value is 16.86%. In addition, the “DR … (%) 300 nmol/L” value in data set [2] was found to be 78.34%. For the same molecule, in data set [2] (DR at 300 nmol/L), the “improvement of DR compared with 7a” value was “about 2 fold”.

With `Cc1ccc(C(=O)Nc2ccc(CN3CCN(CCCCCCC(=O)Nc4cccc5c4C(=O)N(C4CCC(=O)NC4=O)C5=O)CC3)c(C(F)(F)F)c2)cc1C#Cc1cnc2[nH]ncc2c1` (stereo not drawn) [compound 7o, 3-((1H-Pyrazolo[3,4-b]pyridin-5-yl)ethynyl)-N-(4-((4-(7-((2-(2,6-dioxopiperidin-3-yl)-1,3-dioxoisoindolin-4-yl)amino)-7-oxoheptyl)piperazin-1-yl)methyl)-3-(trifluoromethyl)phenyl)-4-methylbenzamide], the “plasma concentration over time” value in data set [6] is “high plasma concentrations maintained over 48 h”. Further, the IC50 in data set [1] stood at 7.7 ± 1.8 nM; in data set [3], 4.2 ± 0.2 nM; in data set [4] it was 26.8 ± 9.7 nM. The “treatment time after which Bcr-Abl^WT was substantially reduced in K562 cells” value in data set [5] (100 nmol/L, time-course) was found to be 36 h. Also, in data set [7], the “mechanism of Bcr-Abl^T315I degradation (Co-IP)” value is “mediated by CRBN E3 ubiquitin pathway”. Also, in data set [2] (100 nmol/L), the “DR … (%) 100 nmol/L” value was 69.89%. Also, the “treatment time after which Bcr-Abl^T315I protein level was substantially reduced” value in data set [2] (100 nmol/L, time-course) amounted to 6 h. For the same molecule, in data set [2], the “DR … (%) 300 nmol/L” value worked out at 94.23%. In addition, in data set [2] (20 μmol/L MG132, then 7o 24 h at 100 and 300 nmol/L), the “Bcr-Abl^T315I degradation after preincubation with proteasome inhibitor MG132” value was “successfully rescue”. For the same molecule, in data set [2] (Ba/F3 Bcr-Abl^T315I, time-course), the “treatment time of maximum degradation” value worked out at 24 h. Moreover, in data set [8] (20 mg/kg, i.p., q2d, 10 consecutive days), the “tumor growth inhibition (TGI)” value amounted to 90.8%. In addition, in data set [8] (20 mg/kg, i.p., q2d, during the treatment), the “body weight loss relative to the vehicle matched controls” value is on record as < 5%. The mortality result in data set [8] (during the treatment) is recorded as “no mortality”. Also, in data set [8] (i.p., once every two days), the “tumor growth (in words)” value is “substantial tumor regression; also recorded: suppresses the growth”. For the same molecule, in data set [8] (mouse, in vivo), the “apoptosis in xenograft tumor (TUNEL)” value is listed as “induced apoptosis”.
